Source: PubChem BioAssay (several laboratories)
Most compounds without a hit are left out; they make up all but 6.7% or so of the library.
Beta cell apopt = inhibitors of cytokine-induced beta cell apoptosis, primary screen, luminescence; INS-1E cytokine-induced death, ATP luminescence, 48 h; percent of positive-control rescue, neutral wells zero; actives 0.8% (n = 300,000); protection from apoptosis, % (no concentration beside the values); AID 435005, 2010;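 active = Every replicate reaches about 75%, or at least half do and their mean reaches it too, limit read from the data; inconclusive = At least half of replicates reach the limit but their mean does not; inactive = Under half of replicates reach the limit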;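 note: higher means more ATP so stronger rescue from cytokine killing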
CSC inhib = cancer stem cell viability inhibitors, primary screen, luminescence; cancer stem cell-like cells viability; inhibition, % at 7.5 µM; actives 1.1% (n = 300,000); in the data active = inhibition above about 75%; inconclusive = no clear call, values can overlap the other calls; tested in HMLE shEcad cells
PREPL inh = PREPL enzyme inhibitors, primary screen, biochemical, fluorescence polarization; recombinant PREPL, fluorescence polarization activity-based probe; actives 0.68% (n = 320,000); Prolyl endopeptidase-like (Homo sapiens), Q4J6C6; inhibition, % at 5.96 µM; in the data active = inhibition above about 43%
Target sequence (Q4J6C6 whole entry, looked up): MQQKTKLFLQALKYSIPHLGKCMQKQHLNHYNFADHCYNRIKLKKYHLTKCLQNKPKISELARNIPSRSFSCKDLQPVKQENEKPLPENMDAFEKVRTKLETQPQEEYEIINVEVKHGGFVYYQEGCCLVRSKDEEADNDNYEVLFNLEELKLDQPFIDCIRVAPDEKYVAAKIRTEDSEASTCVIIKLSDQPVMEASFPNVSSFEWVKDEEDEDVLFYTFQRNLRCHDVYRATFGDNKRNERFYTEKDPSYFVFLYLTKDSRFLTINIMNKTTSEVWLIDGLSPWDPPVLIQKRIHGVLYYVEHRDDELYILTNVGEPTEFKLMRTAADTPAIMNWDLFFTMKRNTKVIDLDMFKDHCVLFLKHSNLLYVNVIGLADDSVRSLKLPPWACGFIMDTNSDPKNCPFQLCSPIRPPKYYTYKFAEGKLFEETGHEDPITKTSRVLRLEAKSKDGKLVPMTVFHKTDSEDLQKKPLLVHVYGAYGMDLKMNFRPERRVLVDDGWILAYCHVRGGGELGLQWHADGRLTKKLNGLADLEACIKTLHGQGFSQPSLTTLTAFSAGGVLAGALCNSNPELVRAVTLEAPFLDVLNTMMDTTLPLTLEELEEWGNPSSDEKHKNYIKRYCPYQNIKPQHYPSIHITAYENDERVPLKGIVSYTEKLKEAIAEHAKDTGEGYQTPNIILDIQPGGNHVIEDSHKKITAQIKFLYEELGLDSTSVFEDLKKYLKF
T cruzi inh = inhibitors of intracellular T. cruzi growth, primary screen, luminescence, NIH3T3 host cells | T. cruzi beta-gal in NIH3T3, 90 h | inhibition, % (concentration not given with the values) | actives 1.4% (n = 300,000) | AID 1885, 2009;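 active = mean inhibition across valid replicates above about 55%, limit read from the data; inconclusive = mean below that limit but half or more replicates reach it; inactive = mean below it, under half of replicates reach it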;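 note: signal also drops with host cell toxicity which is not excluded here; higher percent means less beta-gal luminescence so fewer parasites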
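System: mouse NIH/3T3 fibroblasts infected with β-gal-expressing T. cruzi Tulahuen C4 / Input: NIH/3T3 cells, 5,000 per well / Buffer or medium: Low-serum DMEM with 2% FBS / Probe or stimulus: 5000 reporter trypomastigotes per well / Schedule: ≥90 h infection period, 3 h prior cell attachment / Measured by: GalScreen luminescence, 60 min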
CHOP inhibitor = inhibitors of CHOP promoter induction, primary screen, cell-based, unfolded protein response, luciferase reporter. CHO-K1 CHOP-promoter luciferase, tunicamycin-induced, 15-18 h. inhibition, % at 10 µM. actives 3.8% (n = 220,000). AID 2732, 2010;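 active = compounds that reduced the stress-induced luciferase reporter signal by more than about 70% of percent inhibition, limit read from the data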
NR3A LBD binder = binders of NR3A ligand-binding domain, primary screen, biophysical, differential scanning fluorimetry, uHTS; actives 2.5% (n = 340,000); Tm shift relative to glycine control, % at 25 µM; NR3A LBD differential scanning fluorimetry, Tm shift; 0% = protein alone, 100% = glycine-bound protein; Glutamate receptor ionotropic, NMDA 3A (GRIN3A) ligand-binding domain;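 active = melting temperature shift of at least 10% of the positive control shift, at one fixed dose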
Numbers stand for hits; - = inactive; ? = inconclusive; . = not tested or not shown.

SMILES	Beta cell apopt	CSC inhib	PREPL inh	T cruzi inh	CHOP inhibitor	NR3A LBD binder
N#CC1=C(N)N2C(=C(C#N)C1c1ccccc1)Sc1ccccc12 (centres undefined)	-	-	-	-	-	.
CCOc1nc(Nc2ccc(F)cc2)nc(N2CCN(c3ccc(OC)cc3)CC2)n1	-	-	-	-	-	-
Cc1cccc(NC(=O)CN2C(=O)NC3(CCCC3)C2=O)n1	-	-	-	-	.	-
O=C(NCc1n[nH]c(=S)n1-c1ccc(F)cc1)c1ccc(S(=O)(=O)N2CCOCC2)cc1	-	-	-	-	82	-
CC1=NN(c2ccccc2)C(=O)/C1=C/c1ccc(-c2ccc(C)c(C(=O)O)c2)o1	-	-	-	-	.	10
C[C@]12c3[nH]c4cc(-c5ccco5)ccc4c3CCN1C(=O)[C@@H](CC(=O)NCc1ccco1)C[C@@H]2C(=O)N1CCCCC1	.	.	.	.	.	-
O=C(C1CCC1)N1CCc2cc(S(=O)(=O)NCCN3CCN(c4ccccc4F)CC3)ccc21	-	-	-	-	74.1	-
Cc1cc(C)c(/C=N/NC(=O)c2nnn(-c3nonc3N)c2CN2CCC(C)CC2)c(C)c1	-	-	-	-	.	-
FC(F)(F)c1nc(Oc2ccccc2)c2ccccc2n1	-	-	-	-	83	-
Nc1nc(-c2cc(O)ccc2[N+](=O)[O-])cc(-c2ccccc2)c1[N+](=O)[O-]	-	-	.	-	.	11
COc1cc(/C=N/NC(=O)c2ccccc2O)ccc1OCC(=O)Nc1ccccc1	-	-	-	-	.	37
O=C(Cn1cnc2c(nnn2Cc2ccccc2)c1=O)c1ccccc1	-	-	-	-	-	11.5
Cc1nn(-c2ccc(F)cc2)c(Cl)c1/C=N/NC(=O)c1cccs1	-	-	-	-	93	-
Cc1ccc(Oc2c(CO)c(-c3ccccc3)nn2C)cc1	-	-	-	-	-	-
CC(OC(=O)c1cccs1)C(=O)NC1CCCCC1C (centres undefined)	-	96	-	.	.	-
CC1CC(C)CN(C(=O)C(Cc2ccccc2)NC(=O)c2ccccc2)C1 (centres undefined)	.	-	-	-	.	-
O=C(Nc1cccc(C(F)(F)F)c1)c1cc2c(s1)-c1ccccc1OC2	-	-	-	-	-	37
O=C1NN(c2cccc(Br)c2)C(=O)/C1=C/c1ccc(-c2cc([N+](=O)[O-])ccc2O)o1	-	-	-	-	104	13
Cc1sc2nc(N3CCOCC3)[nH]c(=O)c2c1-c1ccccc1	-	-	-	-	-	-
Cn1cnc(S(=O)(=O)Nc2ccc(Cl)c(C(F)(F)F)c2)c1	-	.	-	-	.	13.7
COc1ccc(CCNC(=O)c2cc(S(=O)(=O)N3CCOCC3)cn2C)cc1OC	-	-	-	-	.	-
Cc1ccc2nc(N3CCC(C(=O)O)CC3)nc(-c3ccccc3)c2c1	-	-	-	-	-	-
O=C(CCOc1ccccc1)N1CCN(c2ccc(O)cc2)CC1	-	82	-	-	-	-
Cc1ccc(NC(=S)N/N=C/c2c(Cl)cccc2Cl)c(C)c1	-	101.2	-	-	-	-
COc1cc(NC(=O)COc2ccc3c(C)cc(=O)oc3c2C)cc(OC)c1OC	-	-	-	-	.	14.0
SMILES	Beta cell apopt	CSC inhib	PREPL inh	T cruzi inh	CHOP inhibitor	NR3A LBD binder
CCN(CC)S(=O)(=O)c1ccc(NC(=O)COC(=O)c2ccc(Br)o2)cc1	-	-	-	-	-	-
O=C(c1ccccc1)c1cnc(Nc2ccc(Cl)c(Cl)c2)s1	-	-	-	-	-	29
COC(=O)c1ccc(C(=O)NC(=S)Nc2ccc3nc(SC)sc3c2)cc1	-	-	-	-	72	-
COC(=O)c1c(NC(=O)C2c3ccccc3Oc3ccccc32)sc(C)c1C	-	-	-	-	-	-
O=C(Nc1ccccc1)Nc1ccc(S(=O)(=O)N2CCCCC2)cc1	-	-	-	-	-	21.8
O=C(Nc1ccc2ccccc2c1)c1ccc(Cl)cc1	.	-	-	-	.	-
COc1ccc(C(=O)/C=C/Nc2cc(C)on2)c(OC)c1	-	-	-	-	-	30.9
O=C(NCc1ccccc1F)C1CCCN(S(=O)(=O)N2CCOCC2)C1 (centres undefined)	-	-	-	-	.	-
Cc1cccc(C(=O)Oc2ccc(/C=N/NC(=O)c3cc(O)cc(O)c3)cc2)c1	-	-	.	-	.	14
CC(NCC(O)COC1CCC(C(C)(C)C)CC1)c1ccccc1 (centres undefined)	-	.	-	75	90	-
Nc1c(-c2ccccc2)nc(Cl)nc1-c1ccccc1	-	-	-	-	-	-
CC(C)(C)c1cnnn1-c1ccc(/C=N/Nc2ccc([N+](=O)[O-])cc2)cc1	97	-	-	-	-	-
Cc1ccc(/C=N/Nc2cccc(C(=O)O)c2)s1	.	.	-	-	80	-
COc1cccc(C(=S)N2CCOCC2)c1OS(=O)(=O)c1ccc(Cl)cc1	-	-	-	-	.	-
CC(=O)Oc1c(I)cc(I)cc1C(=O)Nc1ccc(Cl)cc1	106	108	-	-	.	16
CCOC(=O)CNc1nc(C(C)(C)C)nc2c1nnn2Cc1ccccc1Cl	.	-	-	61	81	-
COc1ccc2c(-c3ccccc3)cc(SCC(=O)NC(N)=O)nc2c1	-	-	-	.	77	-
Cc1ccc(S(=O)(=O)c2ccc(C)cc2)cc1	-	-	-	-	-	-
CCOc1ccc(N(C)c2ccc(/C=C3/SC(=S)NC3=O)cc2)cc1	-	97	-	-	.	-
O=c1[nH]c2c(s1)C(c1ccccc1)C1C3CCC(C3)C1S2 (centres undefined)	-	.	-	-	-	-
COc1ccccc1NC(=O)c1cc([N+](=O)[O-])ccc1N1CCOCC1	-	-	-	-	.	-
O=C(CCCCn1c(=O)c2ccccc2n(Cc2ccccc2F)c1=O)NC1CCN(Cc2ccccc2)CC1	-	-	-	-	79	-
CCOc1cc(S(=O)(=O)NCc2ccncc2)ccc1Cl	111	-	-	-	-	-
CCOC(=O)CNc1ncc(C(F)(F)F)cc1Cl	-	-	-	-	-	-
COc1ccc(S(=O)(=O)N2CCCCC2)cc1NC(=O)C1CC(=O)N(Cc2ccccc2)C1 (centres undefined)	-	-	-	.	.	-
Cc1ccc(/C=C2/SC(=S)N(CCCC(=O)Nc3ccc(O)cc3)C2=O)cc1	.	.	.	-	94	-
CCN(CC)S(=O)(=O)c1cccc(C(=O)NCC2CCCCC2)c1	-	.	-	-	.	-
Cc1ccc2sc(N(CCCN(C)C)C(=O)c3ccc(S(=O)(=O)N4CCOCC4)cc3)nc2c1C	-	-	-	66.1	.	-
Cc1nn(C(C)C(=O)NC2CCCCCC2)c(=O)c2nn(-c3ccccc3)c(C)c12 (centres undefined)	-	-	-	-	.	-
Cn1c(SCC(=O)Nc2ccc3[nH]c(=O)[nH]c3c2)nnc1-c1ccccc1	-	-	-	-	.	-
